The values below come from ChEMBL document CHEMBL1145953 (J Med Chem, 2003).

Structures are written as SMILES.

The target of data set [1] is T1, Adenosine receptor A3 (Homo sapiens, UniProt P0DMS8).
T1 sequence (P0DMS8 whole entry): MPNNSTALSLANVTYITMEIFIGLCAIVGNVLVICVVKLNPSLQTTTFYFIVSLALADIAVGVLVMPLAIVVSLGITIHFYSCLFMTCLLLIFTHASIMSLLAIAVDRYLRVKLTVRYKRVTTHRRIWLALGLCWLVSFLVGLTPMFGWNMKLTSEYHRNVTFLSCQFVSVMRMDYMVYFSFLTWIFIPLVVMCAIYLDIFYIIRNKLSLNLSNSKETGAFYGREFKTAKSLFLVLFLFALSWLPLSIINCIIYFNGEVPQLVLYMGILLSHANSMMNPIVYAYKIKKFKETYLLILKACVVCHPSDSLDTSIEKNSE
Nature of the data set: Binding affinity using [125I]ABA against human Adenosine A3 receptor.

Another data set has as its target T2, Adenosine receptor A1 (Homo sapiens, UniProt P30542).
T2 sequence (P30542 whole entry): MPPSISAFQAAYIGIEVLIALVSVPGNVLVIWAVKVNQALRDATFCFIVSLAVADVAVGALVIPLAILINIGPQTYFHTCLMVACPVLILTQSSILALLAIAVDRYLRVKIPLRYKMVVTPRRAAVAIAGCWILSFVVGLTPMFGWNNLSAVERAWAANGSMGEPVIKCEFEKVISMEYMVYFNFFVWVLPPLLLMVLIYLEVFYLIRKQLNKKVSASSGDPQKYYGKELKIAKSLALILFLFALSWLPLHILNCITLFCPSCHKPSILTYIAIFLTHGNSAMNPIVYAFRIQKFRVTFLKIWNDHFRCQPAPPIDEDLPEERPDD
Briefly: Binding affinity using [125I]ABA against human Adenosine A1 receptor.

The target in data set [2] is Adenosine receptors; A1 & A3 (Homo sapiens) (UniProt P30542+P0DMS8). Briefly: Ratio of binding affinity for human adenosine A1 and A3 receptors. In kind it is protein assay.
Data set [3] is described as follows: Tested for pKa value of compound. Format: physicochemical.
The target in data set [4] is T1, Adenosine receptor A3. Briefly: Inhibition of isoproterenol-stimulated cAMP accumulation in HEK 293 cells expressing human Adenosine A3 receptor. In kind it is functional, cell-based, HEK293. The essentials:
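Functional assay in HEK 293 cells with recombinant human A3 receptors. Cells are stimulated with isoproterenol, and the drop in cAMP accumulation is measured over a concentration–response range. EC50 comes from the curve. Mean and SEM of three experiments, each run in duplicate.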
(In general: Changes in cAMP serve as a functional read-out for many G protein-coupled receptors.)

In general, Ki refers to a measure of affinity in units of concentration, obtained from inhibition or displacement. Turning to `CNC(=O)[C@H]1O[C@@H](n2cnc3c(NCc4cccc(I)c4)ncnc32)[C@H](O)[C@@H]1N`, the Ki is 72 nM at Adenosine receptor A3 [1] and 4600 nM on Adenosine receptor A1. Besides, in data set [2], the Ratio was 64.

With `CNC(=O)[C@H]1O[C@@H](n2cnc3c(NC)ncnc32)[C@H](O)[C@@H]1O`, the Ki came to 4.8 nM at Adenosine receptor A3 [1] and 65 nM on Adenosine receptor A1. The Ratio in data set [2] came to 13.

As to `CNC(=O)[C@H]1O[C@@H](n2cnc3c(NC)ncnc32)[C@H](O)[C@@H]1N`, on Adenosine receptor A3 [1], the affinity corresponds to a Ki of 120 nM. Further, the Ratio in data set [2] is 194.

One may read the pKa as the pH at which an ionisable group is half protonated. In general, EC50 refers to the midpoint of the concentration-response curve. Low values mean an effect from little substance, high ones a need for much substance. In data set [3], `CNC(=O)[C@H]1O[C@@H](n2cnc3c(NCc4cc(Cl)ccc4OCc4cc(C)no4)ncnc32)[C@H](O)[C@@H]1N` had a pKa of 6.25. Further, the Ki at Adenosine receptor A3 [1] came out at 5.8 nM; at Adenosine receptor A1, 7300 nM. The compound also yielded an EC50 at Adenosine receptor A3 [4] of 3.4 nM.

In the case of `CNC(=O)[C@H]1O[C@@H](n2cnc3c(NCc4cc(Cl)ccc4OCc4cc(C)no4)ncnc32)[C@H](O)[C@@H]1O`, the Ki on Adenosine receptor A3 [1] came to 1.6 nM; on Adenosine receptor A1, 68 nM. In data set [2], the Ratio is 42.
